Experiment [1] concerns Rattus norvegicus. Description: In vivo inhibition of sterol synthesis in rats following 10 mg/kg p.o. The conditions noted are these: for inhibition in vivo at 10 mg/kg: Rattus norvegicus, po. Type of experiment: functional. Put shortly: (§1)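 Oral dosing of 6-week-old male Wistar rats with test compound suspended in 0.5% methylcellulose. [14C]acetate (50 μCi/kg) given iv 1 h after the dose; animals killed 1 h later. Livers saponified and extracted with petroleum ether. Sterols precipitated with 0.5% digitonin in 50% ethanol (4 h, room temperature), then counted. Result is % inhibition vs control, mean ± SD (n = 6-10), Dunnett's test.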

Experiment [2] concerns the target T1, Squalene synthase (Homo sapiens, UniProt P37268).
T1 sequence (P37268 whole entry): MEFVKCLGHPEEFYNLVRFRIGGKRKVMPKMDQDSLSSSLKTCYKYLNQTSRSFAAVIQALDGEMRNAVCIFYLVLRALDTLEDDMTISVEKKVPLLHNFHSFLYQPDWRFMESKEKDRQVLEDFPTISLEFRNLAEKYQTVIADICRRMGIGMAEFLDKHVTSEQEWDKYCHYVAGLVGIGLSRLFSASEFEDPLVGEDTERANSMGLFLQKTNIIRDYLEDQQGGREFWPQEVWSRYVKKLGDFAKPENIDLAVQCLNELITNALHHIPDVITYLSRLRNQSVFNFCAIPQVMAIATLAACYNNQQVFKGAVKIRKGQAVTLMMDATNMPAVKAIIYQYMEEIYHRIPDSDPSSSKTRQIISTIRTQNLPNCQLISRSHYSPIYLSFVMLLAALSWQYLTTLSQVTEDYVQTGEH
The experiment in a line: Inhibition of squalene synthase from human hepatoma cells (HepG2). An outline of the steps: (§2)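 Enzyme source: microsomes from HepG2 cells grown in DMEM/10% FBS, sonicated in phosphate/nicotinamide/MgCl2 buffer. Reaction contained 5 µM [1-3H]FPP, 1 mM NADPH, 5 mM MgCl2, 6 mM glutathione, 100 mM potassium phosphate pH 7.4, 2% DMSO final, 0.8 µg protein. Run 45 min at 37 °C. Chloroform-extracted [3H]squalene counted. IC50 from one run in duplicate.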

The test system of experiment [3] is Rattus norvegicus. Description: Compound was evaluated in vivo for its inhibitory activity against cholesterol synthesis in rat liver. It counts as functional. An outline of the steps: as §1
For experiment [4], the target named is T1, Squalene synthase. Description: Inhibitory activity against squalene synthase derived from human hepatoma cells (HepG2). An outline of the steps: as §2
Experiment [5] is filed under the species Rattus norvegicus. Description: Concentration required for 50% inhibitory activity against cholesterol synthesis in rat liver. It counts as functional. Put shortly: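 In vivo hepatic sterol synthesis in 6-week-old male Wistar rats. Oral doses of 1, 3 and 10 mg/kg in 0.5% methylcellulose. [14C]acetate (50 μCi/kg) iv 1 h post-dose; killed 1 h later. Radioactivity of digitonin-precipitable liver sterols measured. ED50 is the oral dose giving 50% inhibition of sterol synthesis.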

The subject of experiment [6] is Rattus norvegicus. The experiment in a line: Compound at a dose of 1 mg/kg was administered orally to 6 week old male Wistar rats and was evaluated for the inhibition of sterol synthesis. Type of experiment: functional. As to conditions: route oral. Put shortly: as §1
The test system of experiment [7] is Rattus norvegicus. Description: Compound at a dose of 3 mg/kg was dministered orally to 6 week old male Wistar rats and was evaluated for the inhibition of terol synthesis. Type of experiment: functional. As to conditions: route oral. An outline of the steps:
as §1

The test system of experiment [8] is Rattus norvegicus. The experiment in a line: Compound at a dose of 3 mg/kg was administered orally to 6 week old male Wistar rats and was evaluated for the inhibition of sterol synthesis. It counts as functional. The conditions noted are these: route oral. Put shortly:
as §1

pIC50: −log10 of the molar value.

`CCC(=O)OCC(C)(C)CN1C(=O)[C@@H](CC(=O)N2CCC(CC(=O)O)CC2)O[C@H](c2cccc(OC)c2OC)c2cc(Cl)ccc21`: the inhibition in vivo at 10 mg/kg in the experiment with Rattus norvegicus [1] was 40%. This compound also gave a negative-log IC50 (pIC50) against Squalene synthase [2] of 7.06.

Take `COc1cccc([C@H]2O[C@H](CC(=O)N(C)CC(=O)O)C(=O)N(CC(C)(C)CO)c3ccc(Cl)cc32)c1OC`: the inhibition in vivo at 10 mg/kg with Rattus norvegicus [1] was -1%. The negative-log IC50 (pIC50) at Squalene synthase [2] was 7.74.

`COc1cccc([C@H]2O[C@H](CC(=O)N3CCC(C(=O)O)CC3)C(=O)N(CC(C)(C)CO)c3ccc(Cl)cc32)c1OC`: the inhibition in vivo at 10 mg/kg with Rattus norvegicus [1] is 26%.

On to `COc1cccc([C@H]2O[C@H](CC(=O)[O-])C(=O)N(CC(C)(C)C)c3ccc(Cl)cc32)c1OC.[Na+]`, for which the ED50 with Rattus norvegicus [3] is 3 mg/kg.

For `COc1cccc([C@H]2O[C@H](CC(=O)NC(CC(C)C)C(=O)O)C(=O)N(CC(C)(C)CO)c3ccc(Cl)cc32)c1OC` (stereo partly specified), the inhibition in vivo at 10 mg/kg with Rattus norvegicus [1] came to 14%. In addition, the pIC50 at Squalene synthase [2] is 7.55.

Turning to `CCCC(=O)OCC(C)(C)CN1C(=O)[C@@H](CC(=O)N2CCC(CC(=O)O)CC2)O[C@H](c2cccc(OC)c2OC)c2cc(Cl)ccc21`, the inhibition in vivo at 10 mg/kg in the experiment with Rattus norvegicus [1] stood at 30%. This compound also gave a pIC50 against Squalene synthase [2] of 7.03.

On to `COc1cccc([C@H]2O[C@H](CC(=O)N3CCC(CCC(=O)O)CC3)C(=O)N(CC(C)(C)CO)c3ccc(Cl)cc32)c1OC`, for which the inhibition in vivo at 10 mg/kg in the experiment with Rattus norvegicus [1] worked out at 76%. At Squalene synthase [2], the negative logarithm of the IC50 (pIC50) is 7.21.

`COc1cccc([C@H]2O[C@H](CC(=O)NCCCCC(=O)O)C(=O)N(CC(C)(C)CO)c3ccc(Cl)cc32)c1OC`: in the experiment on Rattus norvegicus [1], the inhibition in vivo at 10 mg/kg came to 50%. Moreover, at Squalene synthase [2], the negative logarithm of the IC50 (pIC50) was 7.42.

For `COc1cccc([C@H]2O[C@H](CC(=O)N[C@@H](C)C(=O)O)C(=O)N(CC(C)(C)CO)c3ccc(Cl)cc32)c1OC`, in the experiment with Rattus norvegicus [1], the inhibition in vivo at 10 mg/kg came out at 14%. The compound also showed a negative-log IC50 (pIC50) against Squalene synthase [2] of 7.68.

As to `COc1cccc([C@H]2O[C@H](CC(=O)NCC(=O)O)C(=O)N(CC(C)(C)CO)c3ccc(Cl)cc32)c1OC`, in the experiment with Rattus norvegicus [1], the inhibition in vivo at 10 mg/kg worked out at 14%. This compound also showed a pIC50 on Squalene synthase [2] of 7.82.

For the compound `COc1cccc([C@H]2O[C@H](CC(=O)N3CCC(CC(=O)O)CC3)C(=O)N(CC(C)(C)COC(=O)C(C)C)c3ccc(Cl)cc32)c1OC`, the inhibition in vivo at 10 mg/kg with Rattus norvegicus [1] came to 34%. At Squalene synthase [4], the pIC50 is 7.05.

As to `COc1cccc([C@H]2O[C@H](CC(=O)NCCC(=O)O)C(=O)N(CC(C)(C)CO)c3ccc(Cl)cc32)c1OC`, the inhibition in vivo at 10 mg/kg with Rattus norvegicus [1] came out at 19%. Further, the pIC50 against Squalene synthase [2] is 7.82.

Regarding `COc1cccc([C@H]2O[C@H](CC(=O)NCCCC(=O)O)C(=O)N(CC(C)(C)CO)c3ccc(Cl)cc32)c1OC`, the inhibition in vivo at 10 mg/kg in the experiment with Rattus norvegicus [1] amounted to 59%. On Squalene synthase [2], this compound had a negative logarithm of the IC50 (pIC50) of 7.49.

With `COc1cccc([C@H]2O[C@H](CC(=O)N[C@H](C)C(=O)O)C(=O)N(CC(C)(C)CO)c3ccc(Cl)cc32)c1OC`, the inhibition in vivo at 10 mg/kg with Rattus norvegicus [1] stood at 31%. This compound had a pIC50 against Squalene synthase [2] of 7.74.

As to `COc1cccc([C@H]2O[C@H](CC(=O)N3CCC(CC(=O)O)CC3)C(=O)N(CC(C)(C)COCOC(=O)C(C)(C)C)c3ccc(Cl)cc32)c1OC`, in the experiment with Rattus norvegicus [1], the inhibition in vivo at 10 mg/kg is 43%. The compound also gave a negative logarithm of the IC50 (pIC50) against Squalene synthase [4] of 6.33.

In turn, `COc1cccc([C@H]2O[C@H](CC(=O)N3CCC(CC(=O)O)CC3)C(=O)N(CC(C)(C)COC(C)=O)c3ccc(Cl)cc32)c1OC` [LAPAQUISTAT ACETATE] had a 50% effective dose (ED50) in the experiment filed under Rattus norvegicus [5] of 2.9 mg/kg. Moreover, the inhibition in vivo at 1 mg/kg in the experiment on Rattus norvegicus [6] was determined as 31%. Besides, in the experiment on Rattus norvegicus [1], the inhibition in vivo at 10 mg/kg worked out at 81%. The inhibition in vivo at 3 mg/kg with Rattus norvegicus [7] was found to be 42%. On Squalene synthase [2], the pIC50 is 7.11.

`COc1cccc([C@H]2O[C@H](CC(=O)N3CCC(CC(=O)O)CC3)C(=O)N(CC(C)(C)CO)c3ccc(Cl)cc32)c1OC`: in the experiment filed under Rattus norvegicus [5], the 50% effect level (ED50) was put at a dose of 6.8 mg/kg. Further, in the experiment on Rattus norvegicus [6], the inhibition in vivo at 1 mg/kg came to 11%. Also, the inhibition in vivo at 10 mg/kg with Rattus norvegicus [1] worked out at 77%. Further, the Inhibition in the experiment on Rattus norvegicus [1] (route oral, 10 mg/kg) is listed as 64%. In addition, the inhibition in vivo at 3 mg/kg in the experiment on Rattus norvegicus [8] was determined as 20%. Also, the negative-log IC50 (pIC50) on Squalene synthase [2] was 7.35.

As to `COc1cccc([C@H]2O[C@H](CC(=O)N3CCC(CCCC(=O)O)CC3)C(=O)N(CC(C)(C)CO)c3ccc(Cl)cc32)c1OC`, the inhibition in vivo at 10 mg/kg in the experiment with Rattus norvegicus [1] was 87%. Further, the pIC50 against Squalene synthase [2] was 7.15.

Source of the values: ChEMBL document CHEMBL1135616, “Synthesis of novel 4,1-benzoxazepine derivatives as squalene synthase inhibitors and their inhibition of cholesterol synthesis” (J Med Chem, 2002).
